hERG protect – hERG rescue from dofetilide block, primary screen, cell-based, CHO-hERG, FluxOR thallium flux, dofetilide IC70 | Voltage-gated inwardly rectifying potassium channel KCNH2 (Homo sapiens), Q12809 | dofetilide IC70 present | activation (rescue from dofetilide block), less the hit threshold, % at 10 µM | 0.51% of 310,000 active | AID 1511, 2009;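 active = activation above the mean of controls blocked by dofetilide plus 5 SD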;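 note: thallium influx through hERG after potassium depolarization seen as dye fluorescence rise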
KCNK9 block – KCNK9 potassium channel inhibitors, primary screen, HEK293 cells, thallium flux; Potassium channel subfamily K member 9 (Homo sapiens), Q9NPC2; FluxOR thallium flux fluorescence; active compounds read low; B-score at 10 µM; 1.2% of 310,000 active; AID 488922, 2010;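 active = ratio B-score over 3 SD below the library mean, with starting fluorescence within 5 SD of its mean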;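 note: negative B-score means less thallium flux so channel inhibition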
Target sequence (Q9NPC2 whole entry, looked up): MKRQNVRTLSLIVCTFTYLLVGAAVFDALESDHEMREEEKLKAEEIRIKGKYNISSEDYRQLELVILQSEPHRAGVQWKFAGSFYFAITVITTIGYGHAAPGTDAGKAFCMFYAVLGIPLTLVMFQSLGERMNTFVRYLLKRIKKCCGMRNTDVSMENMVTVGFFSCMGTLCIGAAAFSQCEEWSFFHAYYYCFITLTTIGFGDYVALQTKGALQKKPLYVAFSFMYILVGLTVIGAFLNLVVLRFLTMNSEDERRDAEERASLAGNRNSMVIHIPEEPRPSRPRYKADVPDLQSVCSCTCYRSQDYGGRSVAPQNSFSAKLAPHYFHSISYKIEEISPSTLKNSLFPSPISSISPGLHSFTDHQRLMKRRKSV
KCNK3 inh – human KCNK3 channel inhibitors, primary screen, CHO cells, FluxOR thallium flux, B-score | 0.84% of 340,000 active | B-score at 10 µM | FluxOR fluorescence; active compounds read low;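 active = B-score under library mean minus 4 SD, starting fluorescence ratio at most library mean plus 5 SD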;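 note: more negative B-score means stronger inhibition of thallium flux through KCNK3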
KCNQ1 act – potentiators or activators of KCNQ1 channel, primary screen, cell-based, thallium flux, high-throughput. CHO-K1 KCNQ1, thallium flux FluxOR fluorescence; active compounds read high. B-score at 10 µM. 0.35% of 310,000 active. AID 2648, 2010;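 active = fluorescence ratio B-score, a plate-corrected score, at least three library SD, with initial intensity B-score within 5 SD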
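assay system = CHO-K1 cells stably expressing KCNQ1 | medium = assay buffer, equal DMSO in all wells | timing = 37 °C overnight plating, 90-min dark dye load, 20-min compound pretreatment | measured by = kinetic FluxOR thallium fluorescence, 10-s 1-Hz baseline, 110-s post-stimulus read | measure = fluorescence change relative to baseline, converted to B score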
KCNQ1 block – inhibitors of human KCNQ1 channel, primary screen, cell-based, thallium flux, high-throughput; B-score at 10 µM; AID 2642, 2010; CHO-K1 KCNQ1, FluxOR thallium flux fluorescence; active compounds read high; 1.3% of 310,000 active;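 active = compounds whose thallium flux B-score, printed positive for inhibition, exceeds three library SD while starting fluorescence stays within three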;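 note: channel opened by potassium depolarization with thallium stimulus after 20 min compound exposure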
Kir21 inh – inhibitors of mouse Kir2.1 inward-rectifier potassium channel; HEK293-Kir2.1, FluxOR thallium flux fluorescence; active compounds read low; 0.85% of 310,000 active; B-score at 10 µM; Inward rectifier potassium channel 2 (Mus musculus), P35561;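 active = fluorescence ratio B-score at or below minus 3 SD of library scores, with starting-brightness B-score within 2 SD, cut at about -4.2 in these data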;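 note: channel flux triggered by added potassium and thallium sulfate stimulus; B-score of peak minus minimum fluorescence over baseline after thallium stimulus; more negative B-score means stronger Kir2.1 block with less thallium influx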
* marks the source's active call; other numbers are inactive results; i = inactive; . = no result given. Compounds with a hit are over-represented: about 3.7% of the library has one in this group of screens.

SMILES | hERG protect | KCNK9 block | KCNK3 inh | KCNQ1 act | KCNQ1 block | Kir21 inh
O=[N+]([O-])c1ccc(N/N=C/C=C/c2ccco2)cc1 | -6.2 | -7.18* | i | i | i | 0.48
CCOc1ccccc1N1CCN(C(=O)CSc2ccc3c(c2)OCCO3)CC1 | . | . | i | . | . | .
COc1ccc(C(=O)NC(=S)N(C)C2CCCCC2)cc1 | -3.8 | i | i | i | i | -1.43
CCOc1ccc(OCC)c(NC(=O)c2nnn(CC(=O)Nc3cc(C)cc(C)c3)c2N)c1 | -9.2 | i | i | i | i | -1.82
Cc1ccc(-n2ccn(CC(=O)NCCc3ccccc3)c(=O)c2=O)cc1C | -6.8 | i | i | i | i | -0.49
CCOC(=O)C1(Cc2cccc(OC)c2)CCN(Cc2cccn2-c2nccs2)CC1 | -14.4 | i | i | i | i | -2.47
Cc1cc(C)c(S(=O)(=O)Nc2nnc(C(C)C)s2)c(C)c1 | -3.8 | i | i | i | i | 1.09
CCn1c(SCC(=O)NC(=O)c2ccccc2OC)nc2ccccc21 | -6.6 | i | i | i | i | -1.69
COCCN(CCOC)c1nc(S(=O)(=O)c2ccc(C)cc2)c(Cl)s1 | -5.0 | -7.82* | i | i | i | -1.19
COc1ccc(N(CCCN2C(=O)c3cccc4cccc(c34)C2=O)C(=O)c2cccs2)cc1 | -7.9 | i | i | i | i | 0.43
COc1ccccc1C1CC(c2ccco2)=NN1c1ccccc1 (stereo unspecified) | -5.8 | -7.64* | i | i | i | -0.26
CC(=O)OCc1nc2ccccc2s1 | -5.6 | i | i | i | i | 0.8
COc1ccccc1NC(=O)CCSc1ccc(C)cc1 | -17.2 | i | i | i | i | -1.46
CN1CCCN(Cc2nc(-c3cccc(C(F)(F)F)c3)no2)CC1 | -10.4 | i | i | i | i | -0.46
Cc1ccc(CN2C(=O)C(Cc3ccccc3)Nc3ncnc(N4CCN(c5ccccc5)CC4)c32)cc1 (stereo unspecified) | -13.9 | i | i | i | i | 0.12
Cc1ccc(NC(=S)N(CCCN2CCCC2)Cc2cccn2Cc2ccc(Cl)cc2)cc1C | -15.6 | i | i | i | i | -0.84
COC(=O)C(CCSC)NC(=O)C12CC3CC(CC(C3)C1)C2 (stereo unspecified) | 0.0 | i | i | i | i | 0.85
CCN(CC)P(=O)(Nc1ccc(C)cc1Br)c1ccc(N(C)C)cc1NC(=O)c1ccco1 (stereo unspecified) | -17.3 | i | i | i | 7* | 1.06
O=C(Cc1ccc(F)cc1)Nc1ccccc1N1CCCC1 | -9.4 | i | i | i | i | -5.43*
CCOc1ccc(-n2c(-c3ccccc3)c[n+]3c2CCCCC3)cc1 | -17.1 | i | i | i | 8* | -0.63
Cc1ccc(NC(=O)Cc2ccc(Cl)cc2)cc1S(=O)(=O)N1CCCCCC1 | . | . | -9.05* | . | . | .
CC(C)(C)c1cc(N/C=C\c2nnnn2-c2ccc(Br)cc2)no1 | 7.3* | i | i | i | i | -0.01
O=C(Oc1ccc(C(=S)N2CCCCC2)cc1)c1ccccc1 | -5.5 | i | i | i | i | -4.59*
COc1ccc(N2CCN(S(=O)(=O)c3c(C)[nH]c(C)c3C(=O)N3CCCC3)CC2)cc1 | -5.0 | i | i | i | i | -1.05
Cc1[nH]c2ccccc2c1/C=N/NC(=O)c1cc(C(C)C)[nH]n1 | -7.0 | i | i | i | i | -1.18
Cc1cccc(C)c1OCCCCc1c(C)n[nH]c1C | -24.4 | -8.03* | i | i | i | -3.61

Assay outcomes as filed in PubChem BioAssay.
